Assay results reported in PMC5589077 (ACS chemical neuroscience, 2015).
“And” between values parts separate entries of the source, which are not always exact repeats. Identical values can stand only once. Like-named read-outs stand apart in the source and are kept apart here.

Columns and labels:
α4β2*-nAChR [1] = conditions: monkey striatal synaptosomes, cited from earlier work
α6β2*-nAChR [2] = conditions: read-out: Ki, striatal α6β2*-nAChR; monkey; cited from earlier work
α6β2*-nAChR [3] = conditions: rat striatal synaptosomes; cited from earlier work
α6β2*-nAChR [4] = conditions: monkey striatal synaptosomes; cited from earlier work
α4β2*-nAChR [5] = conditions: rat striatal synaptosomes, cited from earlier work
α6β2*-nAChR [6] = target: T1, α6β2*-nAChR (Mus musculus, UniProt Q9ERK7+Q9R0W9); conditions: read-out: binding Ki, α6β2; [125I]epibatidine; striatum and olfactory tubercle membranes from α4KO mice
mouse [7] = conditions: cited from earlier work
[8] = 62 receptor/enzyme screen; format: binding; conditions: 10 μM
Summary of the method: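 Profiling in a 62-target radioligand and enzyme panel. Test compound was run at 100 nM and 10 000 nM, in duplicate. The work was done by a contractor to the NIDA Addiction Treatment Discovery Program.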

α4β2-nAChR = conditions: cited from earlier work
DAD3 = DAD3 (Homo sapiens, UniProt P35462); assay: off-target radioligand binding assay; conditions: 10 μM
ICR mice [9] = assay: conditioned place preference; format: in vivo, mouse
Summary of the method: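 Test compound given s.c. 15 min before conditioning, in an unbiased three-chamber CPP. Male ICR mice, 8–10 weeks old, n = 8 per group. Baseline day 1: 5 min habituation, 15 min test. Then 3 days of twice-daily 20 min sessions, ≥5 h apart; test on day 5. Score: drug-paired-side time after minus before conditioning; mean ± SEM, p < 0.05 versus vehicle.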

α6β2*-nAChR in α5KO = α6β2*-nAChR in α5KO (Mus musculus, UniProt Q9ERK7+Q9R0W9); format: cell-based; conditions: for max (% nic) dopamine release, α6β2 in α5KO: 10 μM (+) PHT or 100 μM (−) PHT compared to 10 μM nic response; for EC50: read-out: EC50 dopamine release, α6β2 in α5KO, α5KO mice
SERT = SERT (Homo sapiens, UniProt P31645); assay: off-target radioligand binding assay; conditions: 10 μM
rat α7-nAChR = rat α7-nAChR (Rattus norvegicus, UniProt Q05941); format: cell-based; conditions: for antagonism (% of EC50 ACh remaining) α7: 100 μM compound, ACh 300 μM; for IC50: read-out: antagonism, IC50 α7, vs EC50 ACh 300 μM
α6β2*-nAChR [10] = target: T1, α6β2*-nAChR; format: cell-based; conditions: for max (% nic) dopamine release, sens α6β2: 10 μM (+) PHT or 100 μM (−) PHT compared to 10 μM nic response
mouse [11] = conditions: cited from earlier work; for activity in tail-flick test given intrathecally: intrathecally 10 μg/mouse
mouse [12] = conditions: cited from earlier work; remark: listed apart in the source
DAT = DAT (Homo sapiens, UniProt Q01959); assay: off-target radioligand binding assay; conditions: 10 μM
ICR mice [13] = assay: blockade of nicotine-induced CPP; format: in vivo, mouse; conditions: 15 min before nicotine 0.5 mg/kg s.c.
Summary of the method: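 Male ICR mice, 8–10 weeks old, n = 8 per group, in an unbiased three-chamber CPP. Day 1: 5 min habituation, then a 15 min baseline, with the paired side randomised. Days 2–4: two 20 min sessions daily, ≥5 h apart, nicotine 0.5 mg/kg s.c. (saline, free base) versus saline. Test compound or vehicle s.c. 15 min before nicotine. Day 5 retest.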

rat α3β4-nAChR = rat α3β4-nAChR (Rattus norvegicus, UniProt P04757+P12392); format: cell-based; conditions: for antagonism (% of EC50 ACh remaining) α3β4: 100 μM compound, ACh 200 μM; for IC50: read-out: antagonism, IC50 α3β4, vs EC50 ACh 200 μM
mouse [14] = conditions: cited from earlier work; remark: listed apart in the source
α4β2*-nAChR in α5KO = α4β2*-nAChR in α5KO (Mus musculus, UniProt O70174+Q9ERK7); format: cell-based; conditions: for max (% nic) dopamine release, α4β2 in α5KO*: 10 μM (+) PHT or 100 μM (−) PHT compared to 10 μM nic response; for EC50: read-out: EC50 dopamine release, α4β2 in α5KO*, α5KO mice
5HT2A = 5HT2A (Homo sapiens, UniProt P28223); assay: off-target radioligand binding assay; conditions: 10 μM
DAD1 = DAD1 (Homo sapiens, UniProt P21728); assay: off-target radioligand binding assay; conditions: 10 μM
rat α4β2-nAChR = rat α4β2-nAChR (Rattus norvegicus, UniProt P09483+P12390); format: cell-based; conditions: for antagonism (% of EC50 ACh remaining) α4β2: 100 μM compound, ACh 70 μM; for IC50: read-out: antagonism, IC50 α4β2, vs EC50 ACh 70 μM
κ opioid receptor = κ opioid receptor (Homo sapiens, UniProt P41145); assay: off-target radioligand binding assay; conditions: 10 μM
δ opioid receptor = δ opioid receptor (Homo sapiens, UniProt P41143); assay: off-target radioligand binding assay; conditions: 10 μM
DAD2 = DAD2 (Homo sapiens, UniProt P14416); assay: off-target radioligand binding assay; conditions: 10 μM
nAChRs = conditions: cited from earlier work; for Ki: read-out: Ki for inhibition of [3H]epibatidine binding to nAChRs
5HT2C = 5HT2C (Homo sapiens, UniProt P28335); assay: off-target radioligand binding assay; conditions: 10 μM
DAD4 = DAD4 (Homo sapiens, UniProt P21917); assay: off-target radioligand binding assay; conditions: 10 μM
NET = NET (Homo sapiens, UniProt P23975); assay: off-target radioligand binding assay; conditions: 10 μM
Summary of the method: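 Inhibition of specific [125I]RTI-55 binding to the norepinephrine transporter, with test compound at 10 μM. The screen was run by a NIDA drug-discovery program contractor.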

5HT1A = 5HT1A (Homo sapiens, UniProt P08908); assay: off-target radioligand binding assay; conditions: 10 μM
μ opioid receptor = μ opioid receptor (Homo sapiens, UniProt P35372); assay: off-target radioligand binding assay; conditions: 10 μM
α4β2*-nAChR [15] = format: cell-based, mouse; conditions: for max (% nic) dopamine release, res α4β2: 10 μM (+) PHT or 100 μM (−) PHT compared to 10 μM nic response
[16] = percentage of the Emax for acetylcholine

Sequence of rat α7-nAChR (Q05941 23-502): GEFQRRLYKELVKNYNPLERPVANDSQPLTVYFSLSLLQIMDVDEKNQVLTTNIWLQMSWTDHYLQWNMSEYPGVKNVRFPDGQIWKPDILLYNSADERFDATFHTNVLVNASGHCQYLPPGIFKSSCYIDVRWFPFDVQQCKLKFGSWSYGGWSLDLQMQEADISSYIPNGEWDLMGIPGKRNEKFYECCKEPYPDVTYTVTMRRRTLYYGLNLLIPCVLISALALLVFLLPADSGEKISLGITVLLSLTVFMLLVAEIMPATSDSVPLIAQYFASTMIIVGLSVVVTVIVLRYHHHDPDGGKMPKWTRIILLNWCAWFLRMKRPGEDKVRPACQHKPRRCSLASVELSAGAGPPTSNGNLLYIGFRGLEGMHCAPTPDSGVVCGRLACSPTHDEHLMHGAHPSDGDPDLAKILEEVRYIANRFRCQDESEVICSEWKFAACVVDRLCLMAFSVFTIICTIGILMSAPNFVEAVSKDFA
Sequence of rat α3β4-nAChR (P12392 21-495): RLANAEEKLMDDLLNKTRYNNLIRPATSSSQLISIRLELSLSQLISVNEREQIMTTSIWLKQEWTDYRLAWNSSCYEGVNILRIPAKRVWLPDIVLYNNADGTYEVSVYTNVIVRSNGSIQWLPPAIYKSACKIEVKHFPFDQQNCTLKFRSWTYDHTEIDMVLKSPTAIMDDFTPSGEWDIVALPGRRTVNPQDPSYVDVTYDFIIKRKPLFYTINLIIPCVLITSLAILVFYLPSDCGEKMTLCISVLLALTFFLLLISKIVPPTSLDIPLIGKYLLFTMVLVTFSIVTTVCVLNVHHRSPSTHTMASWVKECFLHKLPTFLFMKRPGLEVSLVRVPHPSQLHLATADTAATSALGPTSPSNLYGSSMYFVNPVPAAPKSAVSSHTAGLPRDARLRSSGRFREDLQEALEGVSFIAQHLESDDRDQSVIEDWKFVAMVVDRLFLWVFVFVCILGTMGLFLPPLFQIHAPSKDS
Sequence of rat α3β4-nAChR (P04757 26-499): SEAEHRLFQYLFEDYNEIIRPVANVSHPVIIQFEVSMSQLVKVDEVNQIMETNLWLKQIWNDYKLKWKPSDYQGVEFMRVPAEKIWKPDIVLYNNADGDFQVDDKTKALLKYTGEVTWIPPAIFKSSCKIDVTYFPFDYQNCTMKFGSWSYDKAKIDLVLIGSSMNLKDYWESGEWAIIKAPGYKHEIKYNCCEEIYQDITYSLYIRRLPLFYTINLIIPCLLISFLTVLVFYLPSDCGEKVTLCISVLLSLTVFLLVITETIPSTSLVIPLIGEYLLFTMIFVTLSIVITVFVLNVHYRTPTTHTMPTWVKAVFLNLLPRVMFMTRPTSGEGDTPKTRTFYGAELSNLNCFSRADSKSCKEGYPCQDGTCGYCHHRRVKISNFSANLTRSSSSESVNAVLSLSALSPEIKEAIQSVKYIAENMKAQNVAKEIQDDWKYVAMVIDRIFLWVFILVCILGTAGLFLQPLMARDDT
Sequence of rat α4β2-nAChR (P12390 25-500): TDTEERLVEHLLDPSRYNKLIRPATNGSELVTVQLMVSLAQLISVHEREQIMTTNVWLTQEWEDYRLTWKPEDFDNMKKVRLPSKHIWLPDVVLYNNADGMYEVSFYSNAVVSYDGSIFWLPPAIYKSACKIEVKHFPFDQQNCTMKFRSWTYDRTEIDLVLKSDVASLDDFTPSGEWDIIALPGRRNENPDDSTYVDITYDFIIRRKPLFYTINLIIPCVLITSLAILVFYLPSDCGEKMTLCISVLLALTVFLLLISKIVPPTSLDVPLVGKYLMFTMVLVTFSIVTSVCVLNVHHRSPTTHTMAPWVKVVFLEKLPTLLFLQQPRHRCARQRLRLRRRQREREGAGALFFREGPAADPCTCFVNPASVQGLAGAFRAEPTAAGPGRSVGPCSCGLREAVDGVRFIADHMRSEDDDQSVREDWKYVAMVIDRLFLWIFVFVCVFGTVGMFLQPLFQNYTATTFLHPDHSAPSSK
Sequence of rat α4β2-nAChR (P09483 31-630): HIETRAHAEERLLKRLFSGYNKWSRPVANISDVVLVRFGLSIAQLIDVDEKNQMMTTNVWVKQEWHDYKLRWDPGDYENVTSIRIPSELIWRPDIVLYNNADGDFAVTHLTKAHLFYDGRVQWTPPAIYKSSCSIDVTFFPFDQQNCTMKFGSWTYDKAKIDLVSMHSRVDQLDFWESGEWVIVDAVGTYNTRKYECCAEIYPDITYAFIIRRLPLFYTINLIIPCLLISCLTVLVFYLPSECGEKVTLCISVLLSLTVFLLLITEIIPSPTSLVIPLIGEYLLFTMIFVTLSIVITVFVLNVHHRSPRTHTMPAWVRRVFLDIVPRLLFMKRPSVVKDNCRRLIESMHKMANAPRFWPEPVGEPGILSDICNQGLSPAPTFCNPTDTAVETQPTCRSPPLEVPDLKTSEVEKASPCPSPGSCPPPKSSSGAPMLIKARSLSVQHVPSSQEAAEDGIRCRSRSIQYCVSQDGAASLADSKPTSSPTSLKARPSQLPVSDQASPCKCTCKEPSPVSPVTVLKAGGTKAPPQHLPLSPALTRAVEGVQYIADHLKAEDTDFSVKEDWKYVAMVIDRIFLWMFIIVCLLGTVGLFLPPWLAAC
Sequence of α4β2*-nAChR in α5KO (O70174 31-629): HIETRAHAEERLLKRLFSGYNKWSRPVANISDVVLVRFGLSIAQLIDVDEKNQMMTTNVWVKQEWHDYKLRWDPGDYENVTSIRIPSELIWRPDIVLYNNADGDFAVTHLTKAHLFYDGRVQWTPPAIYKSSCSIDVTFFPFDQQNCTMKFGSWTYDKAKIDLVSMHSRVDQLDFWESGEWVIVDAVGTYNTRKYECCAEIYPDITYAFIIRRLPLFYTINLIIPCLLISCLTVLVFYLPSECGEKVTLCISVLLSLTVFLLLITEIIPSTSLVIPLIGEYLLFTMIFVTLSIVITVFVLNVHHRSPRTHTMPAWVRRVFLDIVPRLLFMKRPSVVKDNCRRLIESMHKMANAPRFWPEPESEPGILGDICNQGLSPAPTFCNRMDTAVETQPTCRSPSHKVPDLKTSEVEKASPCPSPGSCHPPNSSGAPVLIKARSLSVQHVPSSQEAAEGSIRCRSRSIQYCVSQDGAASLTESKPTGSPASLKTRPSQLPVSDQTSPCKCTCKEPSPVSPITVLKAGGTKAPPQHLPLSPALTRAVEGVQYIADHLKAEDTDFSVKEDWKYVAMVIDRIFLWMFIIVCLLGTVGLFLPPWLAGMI
Sequence of α4β2*-nAChR in α5KO (Q9ERK7 26-501): as the sequence (P12390 25-500) above, with A350T, V371M, R379Q, T383A, P387L, V391M, V449I, P468S counted along it
Sequence of α6β2*-nAChR in α5KO (Q9R0W9 26-494): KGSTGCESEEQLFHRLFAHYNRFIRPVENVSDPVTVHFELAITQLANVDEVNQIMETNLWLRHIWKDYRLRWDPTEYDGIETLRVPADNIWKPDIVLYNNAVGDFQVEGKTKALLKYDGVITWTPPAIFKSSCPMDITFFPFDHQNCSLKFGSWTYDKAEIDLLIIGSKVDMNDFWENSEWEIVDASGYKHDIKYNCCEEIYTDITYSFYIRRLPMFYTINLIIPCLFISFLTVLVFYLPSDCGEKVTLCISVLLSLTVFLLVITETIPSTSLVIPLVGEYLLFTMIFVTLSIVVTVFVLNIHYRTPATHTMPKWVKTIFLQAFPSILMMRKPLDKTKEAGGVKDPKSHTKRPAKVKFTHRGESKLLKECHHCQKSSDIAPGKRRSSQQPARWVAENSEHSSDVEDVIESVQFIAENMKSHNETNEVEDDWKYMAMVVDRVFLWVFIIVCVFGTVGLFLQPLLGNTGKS
Sequence of α6β2*-nAChR in α5KO (Q9ERK7 26-501): as the sequence (P12390 25-500) above, with A350T, V371M, R379Q, T383A, P387L, V391M, V449I, P468S counted along it
Sequence of α4β2*-nAChR (Q9ERK7 26-501): as the sequence (P12390 25-500) above, with A350T, V371M, R379Q, T383A, P387L, V391M, V449I, P468S counted along it
Sequence of α4β2*-nAChR (O70174 31-629, further chain): as the sequence (O70174 31-629) above
T1 sequence (Q9ERK7 26-501): as the sequence (P12390 25-500) above, with A350T, V371M, R379Q, T383A, P387L, V391M, V449I, P468S counted along it
T1 sequence (Q9R0W9 26-494): as the sequence (Q9R0W9 26-494) above
Sequence of NET (P23975 whole entry): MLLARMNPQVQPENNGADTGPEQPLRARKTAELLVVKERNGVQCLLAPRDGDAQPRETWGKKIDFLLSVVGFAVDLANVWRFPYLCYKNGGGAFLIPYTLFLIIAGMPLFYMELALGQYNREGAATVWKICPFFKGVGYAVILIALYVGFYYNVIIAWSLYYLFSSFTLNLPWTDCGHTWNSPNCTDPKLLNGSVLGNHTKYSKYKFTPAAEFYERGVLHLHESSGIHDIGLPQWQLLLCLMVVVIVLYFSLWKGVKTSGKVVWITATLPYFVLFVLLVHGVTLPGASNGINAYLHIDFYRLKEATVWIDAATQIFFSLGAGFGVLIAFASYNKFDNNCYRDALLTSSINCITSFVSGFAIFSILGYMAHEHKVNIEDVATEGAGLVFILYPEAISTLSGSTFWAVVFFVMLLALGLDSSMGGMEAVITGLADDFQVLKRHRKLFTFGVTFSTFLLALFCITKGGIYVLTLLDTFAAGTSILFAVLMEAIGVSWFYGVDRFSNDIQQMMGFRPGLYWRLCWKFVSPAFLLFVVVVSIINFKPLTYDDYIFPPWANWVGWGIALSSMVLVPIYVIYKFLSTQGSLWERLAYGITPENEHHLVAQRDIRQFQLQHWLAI
Sequence of μ opioid receptor (P35372 whole entry): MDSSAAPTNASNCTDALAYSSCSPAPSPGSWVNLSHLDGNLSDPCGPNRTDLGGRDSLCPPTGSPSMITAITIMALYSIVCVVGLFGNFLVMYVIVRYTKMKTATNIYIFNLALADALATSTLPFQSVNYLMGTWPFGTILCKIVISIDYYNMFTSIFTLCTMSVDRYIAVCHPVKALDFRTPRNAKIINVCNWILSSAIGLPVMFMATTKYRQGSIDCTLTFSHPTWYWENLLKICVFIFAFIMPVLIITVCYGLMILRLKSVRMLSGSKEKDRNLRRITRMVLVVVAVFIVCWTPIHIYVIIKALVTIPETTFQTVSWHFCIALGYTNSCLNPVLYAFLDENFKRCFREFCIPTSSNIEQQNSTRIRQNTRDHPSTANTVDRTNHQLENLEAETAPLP

c1cnc2cc3c(cc2n1)[C@@H]1CNC[C@H]3C1 [varenicline, 6,7,8,9,10-Tetrahydro-6,10-methano-6H-pyyrazino[2,3-h][3]benzazepine]
Emax, α4β2*-nAChR (α4β2*-nAChR [1]): […] | EC50 (α4β2*-nAChR [1]; read-out: EC50, α4β2*-nAChR-mediated [3H]DA-release): […] | Ki (α6β2*-nAChR [2]): 0.13 nM | maximal efficacy at α6β2-nAChR (α6β2*-nAChR [3]): 49% | Emax, α6β2*-nAChR (α6β2*-nAChR [4]): 13% | maximal efficacy at α4β2-nAChR (α4β2*-nAChR [5]): […] | EC50 (α4β2*-nAChR [5]; read-out: EC50, α4β2*-nAChR-mediated [3H]DA release): […]

Pyrido[3,4]homotropane [(+)-PHT]
Ki (α6β2*-nAChR [6]): 28 nM | antinociceptive (agonist) activity in hot-plate test (mouse [7]): no antinociceptive activity | activity at off site targets in 62 receptor/enzyme screen (NovaScreen) [8]: inactive | EC50 (α4β2-nAChR; read-out: EC50 at α4β2-nAChR): 5500 nM | intrinsic activity at α4β2-nAChR (α4β2-nAChR; versus full agonist acetylcholine (1 mM)): 17% | activity in radioligand binding assay, DAD3 (DAD3): inactive | CPP scores (ICR mice [9]; 3 mg/kg s.c., 15 min before conditioning): significantly increased | max (% nic) dopamine release, α6β2 in α5KO (α6β2*-nAChR in α5KO): 125% | EC50 (α6β2*-nAChR in α5KO): 200 nM | activity in radioligand binding assay, SERT (SERT): inactive | antagonism (% of EC50 ACh remaining) α7 (rat α7-nAChR): 87± 1% | IC50 (rat α7-nAChR): 720000 ± 290000 nM | max (% nic) dopamine release, sens α6β2 (α6β2*-nAChR [10]): 94% | potency relative to (−)-PHT at the α6β2*-nAChR (DA release EC50) (α6β2*-nAChR [10]; wild type mice): 30 fold | activity in tail-flick test given intrathecally (mouse [11]): no antinociceptive activity | antinociceptive (agonist) activity in tail-flick test (mouse [11]; mouse): no antinociceptive activity | activity in locomotor-activity test (mouse [12]): weak activity | activity in radioligand binding assay, DAT (DAT): inactive | preference scores in comparison to nicotine alone (ICR mice [13]; pretreatment 1 mg/kg): significantly reduced | antagonism (% of EC50 ACh remaining) α3β4 (rat α3β4-nAChR): 93 ± 3% | agonist activity α3β4 Emax (% ACh) (rat α3β4-nAChR; [16]): 8.4 % ACh and 8.4 ± 0.5 % ACh | EC50 (rat α3β4-nAChR; read-out: agonist activity α3β4 EC50, concentration–response curve): 50000 ± 6000 nM | IC50 (rat α3β4-nAChR): 242000 ± 13000 nM | activity in hypothermia test (mouse [14]): weak activity | max (% nic) dopamine release, α4β2 in α5KO* (α4β2*-nAChR in α5KO): 13% | EC50 (α4β2*-nAChR in α5KO): 2000 nM | activity in radioligand binding assay, 5HT2A (5HT2A): inactive | activity in radioligand binding assay, DAD1 (DAD1): inactive | agonist potency at α4β2-nAChR compared to α3β4-nAChR (EC50 comparison) (rat α4β2-nAChR): 12 fold | antagonist selectivity for α4β2- relative to α3β4-nAChR (IC50 comparison) (rat α4β2-nAChR): 15 fold | antagonist selectivity for α4β2- relative to α7-nAChR (IC50 comparison) (rat α4β2-nAChR): 45 fold | antagonism (% of EC50 ACh remaining) α4β2 (rat α4β2-nAChR): 17 ± 3% | agonist activity α4β2 Emax (% ACh) (rat α4β2-nAChR; [16]): 4.6 % ACh and 4.6 ± 0.4 % ACh | EC50 (rat α4β2-nAChR; read-out: agonist activity α4β2 EC50, concentration–response curve): 4000 ± 1000 nM | IC50 (rat α4β2-nAChR): 16000 ± 3000 nM | activity in radioligand binding assay, κ opioid receptor (κ opioid receptor): inactive | activity in radioligand binding assay, δ opioid receptor (δ opioid receptor): inactive | activity in radioligand binding assay, DAD2 (DAD2): inactive | affinity relative to (−)-PHT for inhibition of [3H]epibatidine binding (nAChRs): 266 times | Ki (nAChRs): 1.29 nM | activity in radioligand binding assay, 5HT2C (5HT2C): inactive | activity in radioligand binding assay, DAD4 (DAD4): inactive | inhibition of specific [125I]RTI-55 binding to the NET (NET): 61% | activity in radioligand binding assay, 5HT1A (5HT1A): inactive | activity in radioligand binding assay, μ opioid receptor (μ opioid receptor): inactive | max (% nic) dopamine release, res α4β2 (α4β2*-nAChR [15]): 33% | potency relative to (−)-PHT at the α4β2*-nAChR (DA release EC50) (α4β2*-nAChR [15]; wild type mice): 10 fold

Pyrido[3,4]homotropane [(−)-PHT]
Ki (α6β2*-nAChR [6]): 629 nM | AD50, antagonism of antinociceptive effects of nicotine in the hot-plate test (mouse [7]): 0.8 µg/kg | antinociceptive (agonist) activity in hot-plate test (mouse [7]): inactive | activity at off site targets in 62 receptor/enzyme screen (NovaScreen) [8]: inactive | activation of currents at α4β2-nAChR (α4β2-nAChR): did not activate currents | activity in radioligand binding assay, DAD3 (DAD3): inactive | induction of significant preference in the CPP test (ICR mice [9]; all doses tested, s.c.): ineffective | max (% nic) dopamine release, α6β2 in α5KO (α6β2*-nAChR in α5KO): 96% | EC50 (α6β2*-nAChR in α5KO): 2000 nM | activity in radioligand binding assay, SERT (SERT): inactive | antagonism (% of EC50 ACh remaining) α7 (rat α7-nAChR): 84± 10% | IC50 (rat α7-nAChR): 353000 ± 34000 nM | max (% nic) dopamine release, sens α6β2 (α6β2*-nAChR [10]): 109% | activity in tail-flick test given intrathecally (mouse [11]): inactive | AD50, antagonism of nicotine-induced antinociception in the tail-flick test (mouse [11]; mouse): 0.07 µg/kg | antinociceptive (agonist) activity in tail-flick test (mouse [11]; mouse): inactive | activity in locomotor-activity test (mouse [12]): inactive | activity in radioligand binding assay, DAT (DAT): inactive | blockade of nicotine-induced CPP (ICR mice [13]; pretreatment 0.05 mg/kg): completely preventing nicotine preference | antagonist selectivity for α3β4- relative to α4β2-nAChR (rat α3β4-nAChR): 3 fold | antagonist selectivity for α3β4- relative to α7-nAChR (rat α3β4-nAChR): 11 fold | antagonism (% of EC50 ACh remaining) α3β4 (rat α3β4-nAChR): 32 ± 3% | IC50 (rat α3β4-nAChR): 33000 ± 6000 nM | activity in hypothermia test (mouse [14]): inactive | max (% nic) dopamine release, α4β2 in α5KO* (α4β2*-nAChR in α5KO): 10% | EC50 (α4β2*-nAChR in α5KO): 700 nM | activity in radioligand binding assay, 5HT2A (5HT2A): inactive | activity in radioligand binding assay, DAD1 (DAD1): inactive | antagonism (% of EC50 ACh remaining) α4β2 (rat α4β2-nAChR): 41 ± 4% | IC50 (rat α4β2-nAChR): 99000 ± 13000 nM | activity in radioligand binding assay, κ opioid receptor (κ opioid receptor): inactive | activity in radioligand binding assay, δ opioid receptor (δ opioid receptor): inactive | activity in radioligand binding assay, DAD2 (DAD2): inactive | Ki (nAChRs): 346 nM | activity in radioligand binding assay, 5HT2C (5HT2C): inactive | activity in radioligand binding assay, DAD4 (DAD4): inactive | activity in radioligand binding assay, NET (NET): inactive | activity in radioligand binding assay, 5HT1A (5HT1A): inactive | activity in radioligand binding assay, μ opioid receptor (μ opioid receptor): inactive | max (% nic) dopamine release, res α4β2 (α4β2*-nAChR [15]): 17%

Pyrido[3,4]homotropane [PHT]
Ki (nAChRs): 6.2 nM
